The text below walks through data of ChEMBL document CHEMBL4402584, “Lead Optimization of Phthalazinone Phosphodiesterase Inhibitors as Novel Antitrypanosomal Compounds” (J Med Chem, 2020).

The target of assay [1] is 3',5'-cyclic-AMP phosphodiesterase 4D (Homo sapiens, UniProt Q08499). Description: Inhibition of human PDE4D2 expressed in Escherichia coli BL21 (DE3) using cAMP as substrate by PDELight HTS cAMP phosphodiesterase Kit based. An outline of the steps: (§1)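 Recombinant catalytic domains, His-tag purified, then ion exchange and size exclusion, were tested with the PDELight HTS cAMP kit in stimulation buffer (50 mM Hepes, 100 mM NaCl, 10 mM MgCl2, 0.5 mM EDTA, 0.05 mg/ml BSA, pH 7.5). Dose-response curves gave Ki, expressed as pKi = −log10(Ki ÷ 1000000).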

Assay [2] addresses T1, Class 1 phosphodiesterase PDEB1 (Trypanosoma brucei, UniProt Q8WQX9).
T1 sequence (Q8WQX9 whole entry): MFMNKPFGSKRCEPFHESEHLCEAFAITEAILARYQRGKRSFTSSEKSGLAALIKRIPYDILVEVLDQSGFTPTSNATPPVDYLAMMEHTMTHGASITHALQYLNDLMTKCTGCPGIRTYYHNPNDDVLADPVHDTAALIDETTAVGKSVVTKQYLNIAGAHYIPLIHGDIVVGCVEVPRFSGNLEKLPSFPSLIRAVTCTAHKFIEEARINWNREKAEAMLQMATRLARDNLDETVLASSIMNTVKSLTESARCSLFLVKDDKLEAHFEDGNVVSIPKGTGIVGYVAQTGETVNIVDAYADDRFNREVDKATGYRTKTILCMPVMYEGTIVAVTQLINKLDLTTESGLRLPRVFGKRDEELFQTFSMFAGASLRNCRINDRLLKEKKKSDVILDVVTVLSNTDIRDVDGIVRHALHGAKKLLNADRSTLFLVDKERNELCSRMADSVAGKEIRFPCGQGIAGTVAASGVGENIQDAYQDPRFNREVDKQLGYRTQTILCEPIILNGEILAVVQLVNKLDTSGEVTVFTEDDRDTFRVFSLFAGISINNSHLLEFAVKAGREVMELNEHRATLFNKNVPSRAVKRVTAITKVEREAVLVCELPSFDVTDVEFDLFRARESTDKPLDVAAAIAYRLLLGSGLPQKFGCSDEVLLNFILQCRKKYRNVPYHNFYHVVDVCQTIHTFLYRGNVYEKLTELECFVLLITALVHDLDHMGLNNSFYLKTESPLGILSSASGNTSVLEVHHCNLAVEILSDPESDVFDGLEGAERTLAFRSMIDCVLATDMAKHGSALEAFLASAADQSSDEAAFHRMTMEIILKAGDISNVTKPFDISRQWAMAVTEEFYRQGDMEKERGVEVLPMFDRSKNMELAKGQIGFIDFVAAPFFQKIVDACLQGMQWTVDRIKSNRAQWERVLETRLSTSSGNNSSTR
Description: Inhibition of Trypanosoma brucei PDEB1 (565 to 918 residues) expressed in Escherichia coli BL21 (DE3) using cAMP as substrate by PDELight HTS cAMP phosphodiesterase Kit based. An outline of the steps:
as §1

Assay [3] is described as follows: Cytotoxicity against human MRC5 SV2 cells assessed as reduction in cell viability incubated for 72 hrs by resazurin dye based fluorimetric assay. To be noted: MRC-5 SV2, 72 h. Put shortly:
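MRC-5 SV2 fibroblasts grown in Earl's MEM with 5% FBSi, L-glutamine and bicarbonate; 1×10^4 cells/well treated 72 h at 37 °C, 5% CO2; resazurin viability read fluorimetrically (ex 550, em 590 nm). Five 4-fold dilutions from a 64 µM top concentration; IC50 derived from % viability reduction vs untreated wells; tamoxifen as reference.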

The subject of a further assay is Trypanosoma brucei. Description: Antitrypanosomal activity against Trypanosoma brucei Squib 427 assessed as reduction in parasite growth incubated for 72 hrs by resazurin dye based fluorimetric analysis. The assay is classed as functional, organism-based. To be noted: Squib 427, 72 h.

Chain of 3',5'-cyclic-AMP phosphodiesterase 4D (Q08499 whole entry, the tested form may be a part): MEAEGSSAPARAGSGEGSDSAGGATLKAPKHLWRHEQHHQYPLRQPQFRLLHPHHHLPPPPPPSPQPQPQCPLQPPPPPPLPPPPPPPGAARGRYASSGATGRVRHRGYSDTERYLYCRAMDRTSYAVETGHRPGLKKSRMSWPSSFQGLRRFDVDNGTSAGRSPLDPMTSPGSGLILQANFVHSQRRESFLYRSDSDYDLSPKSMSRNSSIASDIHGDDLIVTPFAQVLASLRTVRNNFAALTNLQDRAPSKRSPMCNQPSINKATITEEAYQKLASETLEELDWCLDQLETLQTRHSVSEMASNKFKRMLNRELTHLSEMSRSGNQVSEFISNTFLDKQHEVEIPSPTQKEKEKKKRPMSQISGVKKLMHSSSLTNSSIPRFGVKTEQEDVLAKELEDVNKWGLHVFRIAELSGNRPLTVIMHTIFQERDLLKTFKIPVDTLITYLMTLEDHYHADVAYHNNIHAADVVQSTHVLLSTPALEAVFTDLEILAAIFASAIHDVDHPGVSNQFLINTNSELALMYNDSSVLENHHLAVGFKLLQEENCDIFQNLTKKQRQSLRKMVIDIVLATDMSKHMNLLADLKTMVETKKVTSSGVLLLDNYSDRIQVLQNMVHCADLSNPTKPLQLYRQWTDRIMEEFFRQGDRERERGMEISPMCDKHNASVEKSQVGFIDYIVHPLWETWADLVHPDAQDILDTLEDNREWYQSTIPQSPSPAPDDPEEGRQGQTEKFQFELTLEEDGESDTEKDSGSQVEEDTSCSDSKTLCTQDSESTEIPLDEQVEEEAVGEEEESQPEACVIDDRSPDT

Take `COc1ccc(C2=NN(C3CCN(c4ncnc5ccccc45)CC3)C(=O)[C@@H]3CC=CC[C@H]23)cc1OC`: the figures for the Ki in assay [1] and in assay [2] were 0.000224 µM and 0.646 µM, respectively. Further, the IC50 in assay [3] is 3.02 µM; in the assay on Trypanosoma brucei, 0.263 µM.

`COc1ccc(C2=NN(C3CCN(C(=O)CN4C(=O)CC(Cc5ccccc5)C4=O)CC3)C(=O)[C@@H]3CC=CC[C@H]23)cc1OC` (stereo partly specified): the Ki in assay [1] is 0.000316 µM; in assay [2], 0.0977 µM. Besides, the 50% inhibitory concentration (IC50) (in assay [3]; in the assay on Trypanosoma brucei) was 64.6 µM throughout.

As for `COc1ccc(C2=NN(C3CCN(c4ccnc(N)n4)CC3)C(=O)[C@@H]3CC=CC[C@H]23)cc1OC`, the Ki was 0.000513 µM in assay [1] and 0.257 µM in assay [2]. The results for the IC50 (in assay [3]; in the assay on Trypanosoma brucei) were 3.89 µM and 3.63 µM, respectively.

In the case of `COc1ccc(C2=NN(C3CCN(c4nc(N)c5ccccc5n4)CC3)C(=O)[C@@H]3CC=CC[C@H]23)cc1OC`, the Ki in assay [1] is 0.00245 µM; in assay [2], 0.646 µM. Moreover, the IC50 was 7.41 µM in assay [3] and 0.871 µM with Trypanosoma brucei.

On to `COc1ccc(-c2nn(C3CCNCC3)c(=O)n3ccnc23)cc1OC`, for which, in assay [2], the Ki is > 31.6 µM. Further, the IC50 in assay [3] was 64.6 µM; in the assay with Trypanosoma brucei, 32.4 µM.

`COc1ccc(-c2nn(C3CCN(c4nc(N)nc5sccc45)CC3)c(=O)n3ccnc23)cc1OC`: in assay [2], the Ki is > 18.2 µM. Also, the IC50 (in assay [3]; in the assay on Trypanosoma brucei) was 64.6 µM in each case.

In the case of `O=C(CN1C(=O)CC2(CCCCC2)CC1=O)N1CCC(N2N=C(c3ccc(OC(F)F)c(OC(F)F)c3)[C@H]3CC=CC[C@H]3C2=O)CC1`, the Ki in assay [1] was 0.00162 µM; in assay [2], 0.776 µM. Besides, the half-maximal inhibitory concentration (IC50) in assay [3] was 64.6 µM; in the assay with Trypanosoma brucei, 7.59 µM.

As to `COc1ccc(C2=NN(C3CCN(c4ncnc5ccsc45)CC3)C(=O)[C@@H]3CC=CC[C@H]23)cc1OC`, the results for the Ki in assay [1] and in assay [2] were 0.000234 µM and 0.0661 µM, respectively. Further, the figures for the concentration for half-maximal inhibition (IC50) (in assay [3]; in the assay with Trypanosoma brucei) were 7.24 µM and 0.372 µM, respectively.

Take `O=C(CN1C(=O)CC2(CCCC2)CC1=O)N1CCC(N2N=C(c3ccc(F)cc3)[C@H]3CC=CC[C@H]3C2=O)CC1` (relative stereo): in assay [2], the inhibitory constant (Ki) was > 16.6 µM. Besides, the figures for the IC50 (in assay [3]; in the assay on Trypanosoma brucei) were 40.7 µM and 32.4 µM, respectively.

Consider `COc1ccc(-c2ccc(=O)n(C3CCN(c4nc(N)nc5sccc45)CC3)n2)cc1OC`, for which the Ki in assay [2] was > 3.72 µM. Further, the IC50 in assay [3] was 11.2 µM; with Trypanosoma brucei, 7.76 µM.

With `CC1(C)CC(=O)N(CC(=O)N2CCC(N3N=C(c4ccc(F)c(F)c4)[C@H]4CC=CC[C@H]4C3=O)CC2)C(=O)C1` (relative stereo), in assay [2], the Ki was > 9.77 µM. For the same molecule, the IC50 in assay [3] was 30.9 µM; in the assay with Trypanosoma brucei it was 47.9 µM.

Turning to `CC1(C)CC(=O)N(CC(=O)N2CCC(N3N=C(c4ccc(F)c(F)c4)[C@H]4CCCC[C@H]4C3=O)CC2)C(=O)C1`, the Ki in assay [2] was > 22.4 µM. Further, the half-inhibitory concentration (IC50) is 42.7 µM in assay [3] and 45.7 µM with Trypanosoma brucei.

As for `COc1ccc(C2=NN(C3CCN(C(=O)CN4C(=O)CC5(CCCCC5)CC4=O)CC3)C(=O)[C@@H]3CCCC[C@H]23)cc1OC`, in assay [2], the Ki was > 9.77 µM. Besides, the IC50 in assay [3] is 8.51 µM.

Consider `O=C(CN1C(=O)CC2(CCCCC2)CC1=O)N1CCC(N2N=C(c3ccc(F)cc3)[C@H]3CC=CC[C@H]3C2=O)CC1` (relative stereo), for which, in assay [2], the Ki is > 9.55 µM. For the same molecule, the IC50 in assay [3] is 64.6 µM; in the assay on Trypanosoma brucei it was 10.2 µM.

With `COc1ccc(-c2n[nH]c(=O)n3ccnc23)cc1OC`, the Ki in assay [2] was > 31.6 µM. The IC50 (in assay [3]; in the assay on Trypanosoma brucei) was 64.6 µM throughout.

As to `O=C1[C@@H]2CC=CC[C@@H]2C(c2ccc(OC(F)F)c(O)c2)=NN1C1CCN(c2ncnc3ccsc23)CC1`, the Ki in assay [2] is > 1.66 µM. Moreover, the IC50 is 64.6 µM in assay [3] and 3.39 µM in the assay with Trypanosoma brucei.

In the case of `COc1ccc(C2=NN(C3CCN(c4ncnc5ccsc45)CC3)C(=O)C2(C)C)cc1OC`, the Ki in assay [2] was > 2.04 µM. The IC50 in assay [3] is 25.1 µM; in the assay on Trypanosoma brucei it was 32.4 µM.
